{"source": "ChEMBL document CHEMBL2021781", "about": "“Dual targeting of histone deacetylase and topoisomerase II with novel bifunctional inhibitors” (J Med Chem, 2012)", "key": {"[1]": {"target": "Histone deacetylase 1 (Homo sapiens, UniProt Q13547)", "sequence (Q13547 whole entry)": "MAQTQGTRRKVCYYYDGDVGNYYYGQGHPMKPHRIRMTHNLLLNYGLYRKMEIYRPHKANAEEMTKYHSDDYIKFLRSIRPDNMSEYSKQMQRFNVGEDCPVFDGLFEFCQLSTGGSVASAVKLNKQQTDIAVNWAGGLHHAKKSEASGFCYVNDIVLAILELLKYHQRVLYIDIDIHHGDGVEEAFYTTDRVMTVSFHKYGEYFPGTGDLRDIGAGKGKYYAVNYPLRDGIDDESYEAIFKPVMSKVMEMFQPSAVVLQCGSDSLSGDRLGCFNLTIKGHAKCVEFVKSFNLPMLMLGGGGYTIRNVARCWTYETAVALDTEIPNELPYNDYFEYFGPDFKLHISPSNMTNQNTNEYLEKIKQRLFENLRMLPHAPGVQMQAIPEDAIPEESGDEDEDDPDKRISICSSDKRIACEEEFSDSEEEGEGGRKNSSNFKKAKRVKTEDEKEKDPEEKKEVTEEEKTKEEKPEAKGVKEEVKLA", "experiment": "Inhibition of HDAC1 in human HeLa cell nuclear extract using Fluor de Lys as substrate after 15 mins by fluorometric analysis"}, "[2]": {"target": "T1, Histone deacetylase 8 (Homo sapiens, UniProt Q9BY41)", "T1 sequence (Q9BY41 whole entry)": "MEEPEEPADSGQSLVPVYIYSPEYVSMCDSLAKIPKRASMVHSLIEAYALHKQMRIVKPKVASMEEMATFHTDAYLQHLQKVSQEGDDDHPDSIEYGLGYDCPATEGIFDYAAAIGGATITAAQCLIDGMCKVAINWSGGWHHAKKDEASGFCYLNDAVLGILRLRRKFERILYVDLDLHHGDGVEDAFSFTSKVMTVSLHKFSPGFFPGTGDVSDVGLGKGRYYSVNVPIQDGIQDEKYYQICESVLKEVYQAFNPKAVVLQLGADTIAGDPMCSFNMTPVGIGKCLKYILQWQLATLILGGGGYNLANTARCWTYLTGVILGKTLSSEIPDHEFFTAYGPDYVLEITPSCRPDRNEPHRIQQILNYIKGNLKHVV", "experiment": "Inhibition of HDAC8 in human HeLa cell nuclear extract using Fluor de Lys as substrate after 15 mins by fluorometric analysis"}, "[3]": {"test_system": "MCF7", "experiment": "Antiproliferative activity against human MCF7 cells after 72 hrs by MTS assay", "assay_type": "functional, cell-based", "settings": "MCF7, 72 h"}, "[4]": {"target": "T2, Histone deacetylase (Homo sapiens) (UniProt Q13547+O15379+Q9UBN7+Q92769+Q9UQL6+Q8WUI4+Q9BY41+Q96DB2+P56524+Q9UKV0+Q969S8)", "experiment": "Inhibition of HDAC in human DU145 cells assessed as histone H4 acetylation after 24 hrs by Western blot analysis", "assay_type": "cell-based", "settings": "DU-145", "summary_of_the_method": "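DU-145 cells passaged 24 h before dosing, then exposed 24 h to compound in growth medium (final DMSO 0.1%); controls received 0.1% DMSO. Lysed in RIPA with protease inhibitors at 4°C, cleared at 14,000 × g. Protein quantified against BSA, boiled, transferred to nitrocellulose. Probed for acetyl-H3, acetyl-H4 and p21waf1 with actin loading control; read by near-infrared scanning at 700/800 nm.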"}, "[5]": {"target": "T3, Protein deacetylase HDAC6 (Homo sapiens) (UniProt Q9UBN7)", "T3 sequence (whole entry)": "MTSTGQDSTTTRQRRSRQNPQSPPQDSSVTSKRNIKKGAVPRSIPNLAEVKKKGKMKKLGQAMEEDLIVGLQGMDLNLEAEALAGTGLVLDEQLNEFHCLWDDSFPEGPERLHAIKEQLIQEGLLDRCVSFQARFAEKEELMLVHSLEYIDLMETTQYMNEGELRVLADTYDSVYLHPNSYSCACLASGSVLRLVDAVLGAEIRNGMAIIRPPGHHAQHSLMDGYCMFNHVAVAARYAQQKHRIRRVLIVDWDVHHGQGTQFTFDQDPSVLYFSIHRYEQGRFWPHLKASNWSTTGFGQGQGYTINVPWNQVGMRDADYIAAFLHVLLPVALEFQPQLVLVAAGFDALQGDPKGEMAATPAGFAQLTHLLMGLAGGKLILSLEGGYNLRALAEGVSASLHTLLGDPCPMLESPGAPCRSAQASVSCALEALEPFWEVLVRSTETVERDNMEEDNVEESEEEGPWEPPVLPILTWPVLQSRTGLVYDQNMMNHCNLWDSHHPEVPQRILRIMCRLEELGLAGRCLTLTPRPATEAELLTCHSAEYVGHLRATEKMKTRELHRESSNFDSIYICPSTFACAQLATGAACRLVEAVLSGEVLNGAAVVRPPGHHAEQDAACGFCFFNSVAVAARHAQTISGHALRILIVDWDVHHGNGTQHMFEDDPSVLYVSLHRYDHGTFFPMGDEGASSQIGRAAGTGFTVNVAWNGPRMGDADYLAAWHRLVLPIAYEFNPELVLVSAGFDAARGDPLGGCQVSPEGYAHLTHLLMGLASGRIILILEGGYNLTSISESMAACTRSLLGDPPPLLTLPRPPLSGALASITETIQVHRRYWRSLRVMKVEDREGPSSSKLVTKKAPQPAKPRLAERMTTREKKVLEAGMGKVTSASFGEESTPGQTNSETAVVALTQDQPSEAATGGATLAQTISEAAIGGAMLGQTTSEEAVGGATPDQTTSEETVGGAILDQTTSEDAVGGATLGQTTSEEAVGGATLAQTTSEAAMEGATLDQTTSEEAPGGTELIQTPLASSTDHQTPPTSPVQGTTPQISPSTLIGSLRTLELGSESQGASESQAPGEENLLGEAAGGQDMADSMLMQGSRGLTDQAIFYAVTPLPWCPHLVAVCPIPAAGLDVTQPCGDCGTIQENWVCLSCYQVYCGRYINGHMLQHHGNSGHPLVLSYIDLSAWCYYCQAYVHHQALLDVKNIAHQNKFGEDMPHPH", "experiment": "Inhibition of HDAC6-mediated tubulin acetylation in human DU145 cells at 130 nM after 4 hrs by Western blot analysis", "assay_type": "cell-based", "settings": "DU-145", "summary_of_the_method": "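DU-145 cells passaged 24 h before dosing, then treated 4 h, with no more than 0.1% DMSO including controls. Lysis in RIPA buffer with protease inhibitors, protein quantified against a BSA standard, SDS-PAGE and transfer. Blots probed with rabbit anti-tubulin and mouse anti-acetyl tubulin, read by near-infrared imaging at 700/800 nm.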"}, "[6]": {"target": "T2, Histone deacetylase (Homo sapiens)", "experiment": "Inhibition of HDAC in human DU145 cells assessed as upregulation of p21 expression at 5 times IC50 concentration after 4 hrs by Western blot analysis relative to control", "assay_type": "cell-based", "settings": "DU-145", "summary_of_the_method": "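Lysed in RIPA with protease inhibitors, cleared 14,000 RPM at 4°C. Immunoblotted, probing acetylated versus total tubulin; p21 also checked. Near-infrared detection at 700/800 nm.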"}, "[7]": {"experiment": "Drug uptake in human DU145 cell perinuclear region at 1 uM after 4 hrs by confocal microscopic analysis", "assay_type": "ADME, cell-based", "settings": "du-145, 4 h", "summary_of_the_method": "(§1)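 Cells plated on glass coverslips 24 h ahead, then given fresh media with compound at 1 μM for 4 h. After a PBS wash, coverslips were mounted and intracellular distribution imaged by confocal microscopy, excitation 488 nm. Done in DU-145 cells, with A549 lung tumor cells also examined.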"}, "[8]": {"experiment": "Drug uptake in human DU145 cell cytosol at 1 uM after 4 hrs by confocal microscopic analysis", "assay_type": "ADME, cell-based, DU-145", "summary_of_the_method": "as §1"}, "[9]": {"experiment": "Drug uptake in human A549 cell perinuclear region at 1 uM after 4 hrs by confocal microscopic analysis", "assay_type": "ADME, cell-based", "settings": "a549, 4 h", "summary_of_the_method": "as §1"}, "[10]": {"target": "T2, Histone deacetylase (Homo sapiens)", "settings": "DU-145, 0.5 to 1 uM"}}, "note": "The source made the active and inactive calls. The calls are words filed in the database; no cut-off is given here.", "data": [{"compound": "COc1cccc2c1C(=O)c1c(O)c3c(c(O)c1C2=O)C[C@@](O)(C(C)=O)C[C@@H]3O[C@H]1C[C@H](NCc2ccc(NC(=O)CCCCCCC(=O)NO)cc2)[C@H](O)[C@H](C)O1", "values": [{"measurement": "IC50", "setting": "[1]", "value": 47, "unit": "nM"}, {"measurement": "IC50", "setting": "[2]", "value": 220, "unit": "nM"}, {"measurement": "IC50", "setting": "[3]", "value": 990, "unit": "nM"}, {"measurement": "inhibition", "setting": "[4]", "value": "Dose-dependent effect"}, {"measurement": "inhibition", "setting": "[5]", "value": "Active"}, {"measurement": "Activity", "setting": "[6]", "value": "inactive"}, {"measurement": "Drug uptake", "setting": "[7]", "value": "Active"}, {"measurement": "Drug uptake", "setting": "[8]", "value": "Active"}, {"measurement": "Drug uptake", "setting": "[9]", "value": "Active"}, {"measurement": "inhibition", "setting": "[10]", "value": "inactive"}]}]}
